These results are taken from article PMC5754937 (Indian Journal of Pharmacology, 2017).

The test system of series [1] is Caco-2 cell monolayers. Put plainly: Caco-2 bidirectional permeability assay. Type of series: in vitro ADME. To be noted: A-to-B and B-to-A. (Caco-2 cells form a polarised layer with tight junctions and transporters.)
Series [2] can be described thus: Metabolic stability in pooled mouse liver microsomes. Type of series: in vitro ADME. In a few lines:
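Microsomes pooled from ~100 B6C3F1 mice (9–10 weeks old). Triplicate incubations: 25 μM test compound with 0.25 mg/mL protein in 50 mM phosphate (pH 7.4), 0.1% DMSO, preincubated 5 min at 37°C, then started with 1 mM NADPH. Samples taken at 0–60 min and quenched in ice-cold 10% perchloric acid with internal standard. LC-MS/MS peak-area ratios used; t½ from substrate disappearance. No-NADPH and heat-inactivated controls included.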
On the technique in general: Liver microsomes are a subcellular fraction often used to study metabolism.

The nature of series [3]: In vivo pharmacokinetics in male BALB/c mice.
For series [4], the system named is Visceral leishmaniasis. To be noted: cited from earlier work.

Counter-ions that a name gives are not always drawn. Where only a bound is given, the exact number is not on record here.

Consider `NC[C@@H]1O[C@H](O[C@H]2[C@@H](O)[C@H](O[C@@H]3[C@@H](O)[C@H](N)C[C@H](N)[C@H]3O[C@H]3O[C@H](CO)[C@@H](O)[C@H](O)[C@H]3N)O[C@@H]2CO)[C@H](N)[C@@H](O)[C@@H]1O` [paromomycin, Paromomycin sulfate], for which the figures for the “Caco-2 permeability (in words)” value in series [1] and in series [1] (listed as Paromomycin) were “negligible permeability” and “low permeability”, respectively. For the same compound, the “Stability in mouse liver microsomes (in words)” value in series [2] is given as “unstable”. For the same compound, the “Plasma clearance as % of hepatic (liver) blood flow” value in series [3] (IV, mice) is recorded as < 10%. In addition, in series [3] (male, BALB/c, mouse, plasma, iv, 15 mg/kg, CL, normal saline), the clearance (as a rule, a measure of how efficiently the substance is removed, as volume per time) was 8 mL/min/kg. Moreover, in series [4] (after 6 months, treatment with paromomycin i.m.), the Cure rate result was “About 95%”. The “Toxicity (in words)” value in series [4] (i.m. route) is “no nephrotoxicity and reversible ototoxicity”.
